The record followed here is ChEMBL document CHEMBL3526142, “Biotransformation of a novel antimitotic agent, I-387, by mouse, rat, dog, monkey, and human liver microsomes and in vivo pharmacokinetics in mice” (Drug Metab Dispos, 2011).

A short description of data set [1]: Plasma concentration in ICR mouse at 15 mg/kg, ip measured for 30 hrs by LC-MS/MS analysis. It is filed as ADME, organism-based. Set-up: dose 15 mg/kg, route intraperitoneal. Summed up:
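Male ICR mice given 15 mg/kg intraperitoneally in 10% DMSO/PEG300. Plasma from 3–4 mice per time point was collected via the posterior vena cava, protein-precipitated with acetonitrile plus internal standard, and quantified by LC-MS/MS (MRM m/z 388.2→192).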

Data set [2] can be described thus: Drug level in monkey liver microsomes assessed as compound retention time treated with 0.5 uM I-387 after 2 hrs by LC-MS/MS analysis. The class given is ADME, Macaca mulatta. The conditions noted are these: rhesus monkey. An outline of the steps:
(§1)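 Pooled liver microsomes (1 mg/ml protein) incubated with 0.5 µM substrate and 3 mM NADPH in 65 mM potassium phosphate, pH 7.4, 1% methanol, at 37°C for 2 h. Stopped with ice-cold acetonitrile containing internal standard, centrifuged. Supernatant analysed by LC-MS/MS on a C18 column, 15-min gradient, with product ion scans for metabolite identification.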

Data set [3] can be described thus: Retention time of the compound at 0.5 uM by LC-MS/MS analysis. It is filed as physicochemical. An outline of the steps: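 After a 2 h incubation at 37°C with liver microsomes (1 mg/ml protein, 3 mM NADPH, 0.5 μM substrate, pH 7.4 phosphate buffer), samples were quenched with acetonitrile and centrifuged. Supernatant separated on a C18 column (15 min run, linear gradient 100% A to 100% B over 7 min) with LC-MS/MS ion trap detection.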

Data set [4] can be described thus: AUC (infinity) in ICR mouse at 5 mg/kg, po via gavage by LC-MS/MS analysis. Set-up: time infinity, dose 5 mg/kg, route oral. It is filed as ADME, organism-based. The settings on record: plasma. An outline of the steps: (§2)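 Male ICR mice (5–6 weeks, 20–25 g), single doses of 1, 5 or 15 mg/kg in 10% DMSO/PEG300, given iv by tail vein, ip, or orally by gavage. Three to four mice per time point, euthanized under isoflurane, blood drawn from posterior vena cava. Plasma protein precipitated with acetonitrile containing internal standard, then LC-MS/MS (MRM m/z 388.2→192). Noncompartmental analysis of mean concentration-time data, AUCinf by trapezoidal rule with extrapolation, CL = dose/AUCinf, Cmax read from the curve. F = (AUCnon-iv × dose iv)/(AUCiv × dose non-iv). n = 3 per dose group.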

Data set [5] can be described thus: Bioavailability in ICR mouse at 15 mg/kg, ip by LC-MS/MS analysis. The class given is ADME, organism-based. The conditions noted are these: in vivo. An outline of the steps: as §2
Data set [6] can be described thus: Volume of distribution at steady state in ICR mouse at 5 mg/kg, iv by LC-MS/MS analysis. It is filed as ADME, organism-based. Also noted: dose 5 mg/kg, route intravenous. The settings on record: in vivo, read-out: Vdss. Summed up:
(§3)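 Tail-vein injection in male ICR mice (5–6 weeks), vehicle 10% DMSO in PEG300. Serial terminal sampling of 3–4 mice per time point, with posterior vena cava blood. Plasma was acetonitrile-precipitated and measured by LC-MS/MS. Noncompartmental analysis of mean data: t1/2 = ln2/λz, CL = dose/AUC_inf, Vd_ss = CL × MRT_inf; n = 3/dose group.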

Data set [7] is described as follows: Mean residence time (infinity) in ICR mouse at 15 mg/kg, ip by LC-MS/MS analysis. Also noted: dose 15 mg/kg, route intraperitoneal. The settings on record: in vivo. The class given is ADME, organism-based. An outline of the steps:
as §2

A short description of data set [8]: Cmax in ICR mouse at 1 mg/kg, ip by LC-MS/MS analysis. It is filed as ADME, organism-based. The settings on record: in vivo. Set-up: dose 1 mg/kg, route intraperitoneal. Summed up:
as §2

Data set [9] is described as follows: Terminal half life in ICR mouse at 1 mg/kg, ip by LC-MS/MS analysis. The settings on record: in vivo, read-out: beta t1/2 (converted). The class given is ADME, organism-based. Also noted: dose 1 mg/kg, route intraperitoneal. An outline of the steps: (§4)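 Male ICR mice (20–25 g) given the compound intraperitoneally or by gavage in 10% DMSO/PEG300. Three to four mice were sacrificed per time point and plasma collected from the vena cava. Plasma was precipitated with acetonitrile containing internal standard and analysed by LC-MS/MS. Noncompartmental analysis of mean concentration-time data: terminal t1/2 = ln2/λz; Tmax by inspection; n = 3/dose group.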

A short description of data set [10]: Drug metabolism in monkey liver microsomes assessed as (3-(1H-indol-2-yl)phenyl)(3,4,5-trimethoxyphenyl)methanol formation at 0.5 uM after 2 hrs by LC-MS/MS analysis in presence of 3 mM NADPH. The class given is ADME, Macaca mulatta. The conditions noted are these: rhesus monkey. An outline of the steps: as §1
(In general: Liver microsomes are a subcellular fraction often used to study metabolism.)

Data set [11] is described as follows: Terminal half life in ICR mouse at 5 mg/kg, po via gavage by LC-MS/MS analysis. Also noted: dose 5 mg/kg, route oral. The settings on record: in vivo, read-out: beta t1/2 (converted). It is filed as ADME, organism-based. An outline of the steps: as §4
Data set [12] in a line: AUC (infinity) in ICR mouse at 1 mg/kg, iv by LC-MS/MS analysis. The settings on record: plasma. It is filed as ADME, organism-based. Set-up: time infinity, dose 1 mg/kg, route intravenous. An outline of the steps: as §2
Data set [13] is described as follows: Antitumor activity against human MESSA/DX5 cells xenografted in nu/nu mouse assessed as decrease in tumor growth at 10 mg/kg, ip 2 days per week for weeks. It is filed as functional. The conditions noted are these: MES-SA/Dx5, ip, 48 h, route intraperitoneal.
Data set [14] can be described thus: Metabolic stability in rat liver microsomes assessed as half life during phase 1 at 0.5 uM by LC-MS/MS analysis in presence of 3 mM NADPH and absence of UDPGA. It is filed as ADME. The settings on record: read-out: alphat1/2. An outline of the steps:
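Pooled liver microsomes at 1 mg/ml protein with 3 mM NADPH, 0.5 μM substrate in 65 mM potassium phosphate pH 7.4, 1% methanol, 37°C. Incubations stopped at 10, 20, 30, 60 and 90 min with ice-cold acetonitrile plus internal standard, then LC-MS/MS of parent remaining relative to time 0. Half-life from a two-parameter single exponential decay fit; n = 2 to 3.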

Data set [15] concerns Liver microsome. The experiment in a line: Drug metabolism in dog liver microsomes assessed as (3-(1H-indol-2-yl)phenyl)(3,4,5-trimethoxyphenyl)methanol formation at 0.5 uM after 2 hrs by LC-MS/MS analysis in presence of 3 mM NADPH. The class given is ADME, Canis lupus familiaris. An outline of the steps:
as §1

Data set [16] in a line: Metabolic stability in dog liver microsomes assessed as half life during phase 1 at 0.5 uM by LC-MS/MS analysis in presence of 3 mM NADPH and absence of UDPGA. The class given is ADME, Canis lupus familiaris. The settings on record: read-out: alphat1/2. Summed up: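 Pooled liver microsomes (1 mg/ml) incubated with 0.5 µM substrate and 3 mM NADPH in 65 mM potassium phosphate, pH 7.4, 1% methanol, at 37°C. The phase I+II set also had 5 mM UDPGA, 5 mM D-saccharolactone, 50 µg/ml alamethicin and 3 mM MgCl2. Stopped at 10–90 min with cold acetonitrile plus internal standard. Parent remaining by LC-MS/MS relative to time 0. t1/2 from a two-parameter single exponential decay fit; n = 2–3.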

Data set [17] is described as follows: Metabolic stability in monkey liver microsomes assessed as half life during phase 1 and 2 at 0.5 uM by LC-MS/MS analysis in presence of 3 mM NADPH and […] UDPGA. It is filed as ADME, Macaca mulatta. The settings on record: rhesus monkey, read-out: alphat1/2.
Data set [18] in a line: Metabolic stability in mouse liver microsomes assessed as half life during phase 1 and 2 at 0.5 uM by LC-MS/MS analysis in presence of 3 mM NADPH and […] UDPGA. The class given is ADME. The settings on record: read-out: alphat1/2.
The nature of data set [19]: Terminal half life in ICR mouse at 15 mg/kg, po via gavage by LC-MS/MS analysis. The class given is ADME, organism-based. Set-up: dose 15 mg/kg, route oral. The conditions noted are these: in vivo, read-out: beta t1/2 (converted). An outline of the steps:
as §4

A short description of data set [20]: Cmax in ICR mouse at 15 mg/kg, po via gavage by LC-MS/MS analysis. It is filed as ADME, organism-based. Set-up: dose 15 mg/kg, route oral. The conditions noted are these: in vivo. Summed up: as §2
The nature of data set [21]: Terminal half life in ICR mouse at 1 mg/kg, iv by LC-MS/MS analysis. The class given is ADME, organism-based. Also noted: dose 1 mg/kg, route intravenous. The settings on record: in vivo, read-out: beta t1/2 (converted). An outline of the steps: as §3
A short description of data set [22]: Mean residence time (infinity) in ICR mouse at 1 mg/kg, ip by LC-MS/MS analysis. It is filed as ADME, organism-based. Set-up: dose 1 mg/kg, route intraperitoneal. The settings on record: in vivo. An outline of the steps:
as §2

A short description of data set [23]: AUC (infinity) in ICR mouse at 15 mg/kg, po via gavage by LC-MS/MS analysis. The class given is ADME, organism-based. Also noted: time infinity, dose 15 mg/kg, route oral. The conditions noted are these: plasma. Summed up:
as §2

The nature of data set [24]: Cmax in ICR mouse at 15 mg/kg, iv by LC-MS/MS analysis. It is filed as ADME, organism-based. Also noted: dose 15 mg/kg, route intravenous. The settings on record: in vivo. Summed up:
as §2

Where only a bound is given, the exact number is not on record here.

`COc1cc(C(=O)c2cccc(-c3cc4ccccc4[nH]3)c2)cc(OC)c1OC` registered a concentration at 30 h in data set [1] greater than 0.071 µg/mL. In addition, the Retention_time in [2] and in data set [3] was 11.3 min each time. For the same compound, the results for the AUC(0-inf) in data set [4], in [12] and in [23] were 0.517 µg·h/mL, 0.617 µg·h/mL and 1.07 µg·h/mL, respectively. Also, the bioavailability in data set [5] was 94%. In [6], the Vd was determined as 3.8 L/kg. For the same compound, the mean residence time MRT inf in data set [7] came to 7 h; in data set [22], 6.4 h. In addition, the results for the Cmax in data set [8], in data set [20] and in [24] were 0.25 µg/mL, 0.26 µg/mL and 7.53 µg/mL, respectively. In addition, the half-life is 8 h in data set [9], 7.7 h in data set [11], 7.9 h in data set [19] and 7 h in data set [21]. The Drug metabolism result in data set [10] and in [15] was “metabolite_detected” in each case. Also, the inhibition in vivo at 10 mg/kg in data set [13] was 76%. In addition, the half-life at 0.5 µM in data set [14] came out at 0.7 h; in data set [16], 0.483 h; in [17], 0.183 h; in data set [18] it was 0.65 h.

The AUC(0-inf) is the area under the concentration-time curve extrapolated to infinity. For orientation: bioavailability means the share of a dose that reaches the circulation, judged against a reference dose that is usually intravenous. What is called MRT inf is a mean duration of stay, worked out from the concentration-time curve. A word on the Cmax: it is the maximum level reached in the sampled fluid or tissue. Usually inhibition in vivo stands for how much of the control response was suppressed.
